Screening results as filed in PubChem BioAssay.
Compounds with a hit are over-represented: about 1.9% of the library has one in this group of screens.
pCIP destab = lowers stability of the mouse p/CIP coactivator protein. AID 1984. decrease of EGFP signal, % at 10 µM. 0.01% of 290,000 active. F442A p/CIP-EGFP cells, EGFP fluorescence, 16 h. Q05BA5;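 active = EGFP signal decrease of at least 30% at 10 µM or well 3 SD below plate mean, unless failing retest; inactive = the rest, including hits failing retest or dose response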
GPR7 antagonist = blocks human GPR7 receptor signaling. P48145. GPR7-expressing cells, fluorescence antagonist assay. inhibition, % at 4.4 µM. 1.1% of 290,000 active. AID 1861; in the data active = inhibition above about 16%, passing the limit was not always enough;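 also: cells stimulated with the agonist NPW; 0% = agonist with vehicle and 100% = vehicle without agonist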
Target sequence (P48145 whole entry, looked up): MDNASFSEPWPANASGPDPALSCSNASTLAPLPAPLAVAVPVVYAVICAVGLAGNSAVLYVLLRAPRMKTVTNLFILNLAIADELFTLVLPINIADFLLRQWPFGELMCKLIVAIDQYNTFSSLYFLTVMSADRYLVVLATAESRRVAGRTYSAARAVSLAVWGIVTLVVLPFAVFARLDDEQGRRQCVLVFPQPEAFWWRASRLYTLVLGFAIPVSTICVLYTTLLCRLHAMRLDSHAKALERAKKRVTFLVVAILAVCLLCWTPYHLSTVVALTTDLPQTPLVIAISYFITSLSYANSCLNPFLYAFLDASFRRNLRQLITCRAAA
FID counter = counter-screen for HCV NS3 helicase inhibitors: DNA intercalator displacement | DNA fluorescent intercalator displacement, fluorescence | inhibition, % at 7.9 µM | 0.17% of 290,000 active; in the data active = inhibition above about 37%;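 also: 0% = vehicle and 100% = reference compound; higher means more ethidium bromide displaced from hairpin DNA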
HCV NS3 hel inh = inhibitors of Hepatitis C virus NS3 helicase. NS3 helicase DNA unwinding, Cy5 molecular beacon fluorescence. inhibition, % at 10.9 µM. AID 1800. 0.56% of 290,000 active;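 active = inhibition above the mean of all tested compounds plus 3 SD, set per campaign, cut at about 35% in these data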;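 also: 0% = DMSO wells and 100% = thioflavine S control wells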
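Material: hepatitis C virus NS3 helicase domain fragment enzyme; measured by: Cy5 fluorescence, 0 and 60 min reads; control set: DMSO and thioflavine S; incubation: 60 min unwinding reaction at 25 °C after ATP addition; read-out basis: % inhibition from 60/0 min fluorescence ratio, DMSO 0%, thioflavine S 100%; repeats: singlicate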
core dimer inh = blocks dimerization of HCV core protein; TR-FRET GST/Flag-core106 dimerization, 1536-well; inhibition, % at 5 µM; 0.33% of 300,000 active; AID 1899;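 active = inhibition above the mean of all tested compounds plus 3 SD, set per screening campaign, cut at about 45% in these data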
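Assay system: tagged HCV core106 pair (GST and Flag); medium: KF-containing HEPES buffer, pH 7.45, DTT, CHAPS, BSA; also added: Eu donor and XL665 acceptor anti-tag antibodies; dosing: 5 µM single dose; timing: compound-protein-antibody incubation 4 h at 22.5 °C; signal: TR-FRET 671 and 617 nm emission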
GPR7 antag conf = human GPR7 antagonism, confirmation assay; shares compounds with GPR7 antagonist; GPR7-expressing cells, calcium fluorescence antagonist mode; inhibition, % at 4.4 µM; 52% of 2,400 active; AID 1952; in the data active = inhibition above about 24%;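 also: stimulated with the GPR7 agonist NPW; 0% = agonist plus vehicle and 100% = vehicle alone without agonist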
MCHR1 antagonist = MCHR1 (human) antagonism in GPR7 counter-screen; 62% of 2,400 active; inhibition, % at 4.4 µM; shares compounds with GPR7 antagonist; MCHR1-expressing cells, fluorescence antagonist assay; in the data active = inhibition above about 22%;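 also: 0% = vehicle with agonist and 100% = vehicle without agonist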
* hit, by the source's call; . = no result given; ! = not confirmed by another sample.

SMILES | pCIP destab | GPR7 antagonist | FID counter | HCV NS3 hel inh | core dimer inh | GPR7 antag conf | MCHR1 antagonist
COc1ccc(Nc2nnc(-c3ccc(C(N)=O)cc3)c3ccccc23)cc1 | 0.1 | 33.9* | -15.8 | -21.8 | 0.2 | 4.7 | 15.0
O=C(COC(=O)COc1ccccc1)Nc1ccc(S(=O)(=O)N2CCOCC2)cc1 | 4.2 | -0.7 | -4.5 | -3.0 | 2.0 | . | .
COc1ccc(N2CCN(c3oc(Cc4ccccc4)nc3C#N)CC2)cc1 | -9.6 | -4.6 | 0.8 | -14.6 | 3.6 | . | .
COc1ccc(OCC(=O)Nc2nnc(S(=O)(=O)N3CCCCCC3)s2)cc1 | -2.7 | -0.8 | -31.6 | 2.6 | 28.3 | . | .
Cn1c(N)c(C(=O)COC(=O)c2cc(-c3ccco3)nc3ccccc23)c(=O)n(C)c1=O | -15.9 | -11.0 | -11.6 | 8.6 | . | . | .
Cn1nnnc1SCC(=O)N1CCCCC1 | 15.2 | 3.6 | -1.7 | 7.3 | -4.0 | . | .
O=C1NC(=O)C(CC(=O)N(Cc2cccs2)C2(C(=O)NC3CCCC3)CCCCC2)N1 (configuration not stated) | -7.3 | -2.2 | -13.2 | 2.2 | 4.0 | . | .
Cc1cc(Cl)ccc1OCC(O)CNCCc1ccc(S(N)(=O)=O)cc1 (configuration not stated) | 4.3 | 67.5* | 10.8 | -16.9 | -3.5 | 65.6* | 72.8*
O=C(C[n+]1cn(C(F)F)c2ccccc21)c1ccc(OC(F)F)cc1 | 0.0 | -10.2 | -1.0 | -3.1 | 5.5 | . | .
O=C(Cc1n[nH]c(=O)c2ccccc12)OCC(=O)c1ccc2c(c1)OCCO2 | -8.9 | 28.1* | -14.1 | -6.0 | 0.0 | -9.3 | 15.0
CCc1ccc(NC2CC(=O)N(CCc3ccc(OC)c(OC)c3)C2=O)cc1 (configuration not stated) | -11.1 | -4.5 | -20.8 | 9.1 | -0.1 | . | .
COc1ccc(C(=O)OCC(=O)Nc2nnc(-c3ccccc3)o2)cc1 | -15.6 | 32.4* | -35.9 | 20.9 | 12.8 | -2.7 | -11.8
c1ccc(CCNc2ccnc3cc4ccccc4cc23)cc1 | -0.9 | 37.3* | 19.8 | -68.5 | . | 44.8* | 74.9*
COc1ccc(Nc2nnc(-c3ccc(C(=O)NCCO)cc3)c3ccccc23)cc1 | 1.5 | 60.5* | -12.1 | -3.4 | -5.9 | 1.9 | 35.9*
CCCCCc1ccc(-c2cn(Cc3ccc([N+](=O)[O-])cc3)nn2)cc1 | -16.0 | 33.4* | -10.8 | -8.2 | 1.3 | 36.6* | 57.3*
Cc1ccc(OCC(=O)NCc2cccnc2)cc1 | -34.4 | 24.0* | 5.6 | 7.2 | -1.2 | -4.9 | 5.3
O=C(Nc1ccc(F)cc1)c1cccc(N2C(=O)C3C4C=CC(C5CC45)C3C2=O)c1 (configuration not stated) | -3.4 | 26.5* | -15.1 | -14.2 | -1.6 | 24.4* | 44.9*
CN(C)c1cccc(C(=O)NCc2ccc3c(c2)OCO3)c1 | -10.5 | 36.2* | -9.5 | -19.1 | -0.2 | 1.8 | 15.8
N#CCCn1cc(C=C(C#N)C#N)c(-c2ccc(Cl)cc2)n1 | -20.0 | 31.7* | 3.5 | -5.1 | 9.6 | 12.0 | 2.0
COc1ccc(C(CCNCc2ccc(OC(C)C)cc2)C(C)C)cc1 (configuration not stated) | -5.2 | 26.6* | 22.5 | -58.6 | -3.6 | 50.8* | 70.3*
COc1ccc(NC(=O)C(OC)c2ccccc2)cc1Cl (configuration not stated) | 2.9 | -4.9 | -7.3 | -2.0 | -3.2 | . | .
CCC(=O)N1CCN(c2ccccc2NC(=O)Cc2ccc(Cl)cc2)CC1 | 4.2 | 2.6 | -17.7 | -4.4 | 7.9 | . | .
CCOC(=O)c1cnc(-n2nc(C)cc2C)nc1NC | -7.8 | -10.5 | -0.8 | 2.4 | -2.7 | . | .
CCCCCCCCCCOC(=O)Cn1c(COc2ccc(Cl)cc2)[n+](C)c2ccccc21 | -16.3 | 60.2* | 14.7 | -50.3 | -2.2 | 66.4* | 70.5*
Cc1ccc(S(=O)(=O)NCCC(=O)OCC(=O)N2CCCC2=O)cc1C | . | . | . | . | -3.8 | . | .
COC(=O)c1nc(N)sc1C | -8.8 | -2.1 | -0.6 | -4.1 | -12.8 | . | .
CC(C)CNC(=O)c1cc2nc3c(c(C(F)(F)F)n2n1)CCc1ccccc1-3 | -4.0 | 22.1* | -5.9 | 24.9 | 11.2 | -3.2 | 11.4
